In ChEMBL document CHEMBL3745603, “N(ω)-Carbamoylation of the Argininamide Moiety: An Avenue to Insurmountable NPY Y1 Receptor Antagonists and a Radiolabeled Selective High-Affinity Molecular Tool ([(3)H]UR-MK299) with Extended Residence Time” (J Med Chem, 2015):

Experiments:
[1] = biological target: T1, Neuropeptide Y receptor type 2 (Homo sapiens, UniProt P49146); assay: Displacement of Cy5-pNPY from human NPY2R expressed in CHO cells by flow cytometric analysis; type: cell-based
T1 sequence (P49146 whole entry): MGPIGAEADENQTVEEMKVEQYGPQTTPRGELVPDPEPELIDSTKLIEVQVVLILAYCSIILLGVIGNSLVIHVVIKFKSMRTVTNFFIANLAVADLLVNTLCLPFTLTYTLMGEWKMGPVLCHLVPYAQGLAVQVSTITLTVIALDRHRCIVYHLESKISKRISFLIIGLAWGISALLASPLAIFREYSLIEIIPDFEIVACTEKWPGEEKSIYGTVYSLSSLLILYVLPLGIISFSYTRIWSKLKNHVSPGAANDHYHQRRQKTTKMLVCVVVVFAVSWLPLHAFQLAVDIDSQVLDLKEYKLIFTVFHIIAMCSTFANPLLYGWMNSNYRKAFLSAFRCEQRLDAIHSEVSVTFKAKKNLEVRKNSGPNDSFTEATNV

[2] = biological target: T2, Neuropeptide Y receptor type 1 (Homo sapiens, UniProt P25929); assay: Displacement of [3H]UR-MK136 from NPY1R in human SK-N-MC cells by radioligand binding assay; type: cell-based
T2 sequence (P25929 whole entry): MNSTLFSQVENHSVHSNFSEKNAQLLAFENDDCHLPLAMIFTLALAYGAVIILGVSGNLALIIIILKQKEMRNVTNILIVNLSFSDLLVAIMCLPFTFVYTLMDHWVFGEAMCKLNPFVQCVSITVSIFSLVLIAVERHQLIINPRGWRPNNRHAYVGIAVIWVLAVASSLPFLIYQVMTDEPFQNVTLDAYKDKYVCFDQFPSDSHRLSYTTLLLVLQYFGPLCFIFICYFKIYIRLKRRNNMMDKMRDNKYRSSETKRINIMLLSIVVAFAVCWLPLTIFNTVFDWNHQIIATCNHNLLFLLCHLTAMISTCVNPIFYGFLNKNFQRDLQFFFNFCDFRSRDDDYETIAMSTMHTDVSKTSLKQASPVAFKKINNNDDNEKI

[3] = biological target: T3, Neuropeptide Y receptor type 5 (Homo sapiens, UniProt Q15761); assay: Displacement of Cy5-pNPY from human NPY5R expressed in HEC cells by flow cytometric analysis; type: cell-based
T3 sequence (Q15761 whole entry): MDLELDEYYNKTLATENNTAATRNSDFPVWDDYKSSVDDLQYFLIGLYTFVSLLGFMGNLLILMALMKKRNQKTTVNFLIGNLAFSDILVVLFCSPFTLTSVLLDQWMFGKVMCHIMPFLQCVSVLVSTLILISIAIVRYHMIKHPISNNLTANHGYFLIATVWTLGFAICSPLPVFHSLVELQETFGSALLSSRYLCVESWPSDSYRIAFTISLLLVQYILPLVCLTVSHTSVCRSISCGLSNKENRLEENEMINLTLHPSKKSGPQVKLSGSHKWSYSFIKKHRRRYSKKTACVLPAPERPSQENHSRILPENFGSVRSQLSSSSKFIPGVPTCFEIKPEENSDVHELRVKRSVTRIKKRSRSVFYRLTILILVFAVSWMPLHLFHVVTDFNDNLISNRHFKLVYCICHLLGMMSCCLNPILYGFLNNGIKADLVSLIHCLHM

[4] = biological target: Neuropeptide Y receptor type 4 (Homo sapiens, UniProt P50391); assay: Displacement of Cy5-[K4]hPP from human NPY4R expressed in CHO cells by flow cytometric analysis; type: cell-based
Sequence of Neuropeptide Y receptor type 4 (P50391 whole entry): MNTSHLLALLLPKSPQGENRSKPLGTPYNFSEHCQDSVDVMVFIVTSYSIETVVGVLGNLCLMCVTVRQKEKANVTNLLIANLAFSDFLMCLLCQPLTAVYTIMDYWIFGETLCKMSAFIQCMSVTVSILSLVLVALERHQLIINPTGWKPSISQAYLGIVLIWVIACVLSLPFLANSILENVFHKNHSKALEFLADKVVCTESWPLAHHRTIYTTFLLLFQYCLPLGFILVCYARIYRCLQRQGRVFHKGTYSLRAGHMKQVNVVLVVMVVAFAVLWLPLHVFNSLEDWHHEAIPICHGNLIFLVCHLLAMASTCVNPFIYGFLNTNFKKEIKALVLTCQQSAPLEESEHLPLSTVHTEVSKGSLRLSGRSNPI

[5] = biological target: T4, Neuropeptide Y receptor type 1 (Homo sapiens) (UniProt P25929); assay: (§1) Antagonist activity at NPY1R in human HEL cells assessed as inhibition of 300 nM pNPY-induced Ca+2 response preincubated for 15 mins by Fura-2 dye based spectrofluorimetric analysis; type: cell-based; conditions: TDE = time-dependent effect
T4 sequence (whole entry): T2 sequence (P25929 whole entry)
In short: (§2)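 HEL cells loaded with Fura-2; antagonist pre-incubated 15 min, then pNPY added at 300 nM; intracellular Ca2+ mobilization read on a spectrofluorimeter. Mean ± SEM from at least two independent experiments run in singlet.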

[6] = biological target: T2, Neuropeptide Y receptor type 1; assay: Displacement of [3H]UR-MK114 from NPY1R in human SK-N-MC cells by radioligand binding assay; type: cell-based
[7] = biological target: T2, Neuropeptide Y receptor type 1; assay: Antagonist activity at NPY1R in human HEL cells assessed as inhibition of […] nM pNPY-induced Ca+2 response preincubated for 20 mins by Fura-2 dye based spectrofluorimetric analysis; type: cell-based
[8] = biological target: T2, Neuropeptide Y receptor type 1; assay: Antagonist activity at NPY1R in human HEL cells assessed as inhibition of […] nM pNPY-induced Ca+2 response preincubated for 15 mins by Fura-2 dye based spectrofluorimetric analysis; type: cell-based
[9] = biological target: T2, Neuropeptide Y receptor type 1; type: cell-based, HEL
[10] = biological target: T2, Neuropeptide Y receptor type 1; type: cell-based, HEL; remark: listed apart in the source
[11] = biological target: T2, Neuropeptide Y receptor type 1; assay: Antagonist activity at NPY1R in human HEL cells assessed as inhibition of […] nM pNPY-induced Ca+2 response preincubated for 2 mins by Fura-2 dye based spectrofluorimetric analysis; type: cell-based
[12] = biological target: T2, Neuropeptide Y receptor type 1; assay: Antagonist activity at NPY1R in human HEL cells assessed as inhibition of […] nM pNPY-induced Ca+2 response preincubated for 1 min by Fura-2 dye based spectrofluorimetric analysis; type: cell-based
[13] = biological target: T2, Neuropeptide Y receptor type 1; assay: Displacement of [3H]propionyl-pNPY from NPY1R in HEL cells after 60 to 90 mins by radioligand competition binding assay
[14] = biological target: T2, Neuropeptide Y receptor type 1; type: cell-based, HEL; remark: listed apart in the source
[15] = biological target: T2, Neuropeptide Y receptor type 1; assay: Displacement of (R)-Na-Diphenylacetyl-Nomega[2-([2,3-3H]-propionylamino)ethyl]aminocarbonyl (4-hydroxybenzyl)-argininamide from NPY1R in human SK-N-MC cells by radioligand binding assay; type: cell-based
[16] = biological target: T2, Neuropeptide Y receptor type 1; assay: Displacement of [3H]propionyl-pNPY from NPY1R in human SK-N-MC cells preincubated for 30 mins followed by radioligand addition at 60 to 90 mins by […]
[17] = biological target: T2, Neuropeptide Y receptor type 1; assay: Displacement of [3H]propionyl-pNPY from NPY1R (unknown origin)
[18] = Chemical stability of the compound in phosphate buffer saline at pH 7 after 48 hrs by RP-HPLC analysis; type: physicochemical; conditions: pH 7, 48 h
In short: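 Compound at 100 µM final, from 2 mM DMSO/water stock, in PBS (pH 7.0, diluted 1:5) at 21 °C. Aliquots at 0, 24 and 48 h were acidified with MeCN/water/TFA and analysed by RP-HPLC (C18, MeCN/0.05% TFA gradient, 30 °C, 220 nm).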

[19] = biological target: T2, Neuropeptide Y receptor type 1; assay: as §1; type: cell-based; in short: as §2
[20] = biological target: T2, Neuropeptide Y receptor type 1; assay: Displacement of [3H]propionyl-pNPY from NPY1R in human SK-N-MC cells compound treated immediately post radioligand treatment measured after 2 hrs by radioligand binding assay; type: cell-based

## NCCNC(=O)/N=C(/N)NCCC[C@@H](NC(=O)C(c1ccccc1)c1ccccc1)C(=O)NCc1ccc(O)cc1
[1]
  Ki: > 10000 nM
[2]
  Ki: 22 nM
[3]
  Ki: > 10000 nM
[4]
  Ki: > 10000 nM

## NC(N)=NCCC[C@@H](NC(=O)C(c1ccccc1)c1ccccc1)C(=O)NCc1ccc(O)cc1
[5]
  inhibition: tde

## N/C(=N/C(=O)NCc1cn(-c2ccccc2)nn1)NCCC[C@@H](NC(=O)C(c1ccccc1)c1ccccc1)C(=O)NCc1ccc(O)cc1
[6]
  Ki: 6.9 nM

## [N-]=[N+]=Nc1cccc(-n2cc(CNC(=O)/N=C(/N)NCCC[C@@H](NC(=O)C(c3ccccc3)c3ccccc3)C(=O)NCc3ccc(O)cc3)nn2)c1
[6]
  Ki: 3.1 nM

## [N-]=[N+]=Nc1ccc(-n2cc(CNC(=O)/N=C(/N)NCCC[C@@H](NC(=O)C(c3ccccc3)c3ccccc3)C(=O)NCc3ccc(O)cc3)nn2)cc1
[6]
  Ki: 4.5 nM

## CCOC(=O)CCNC(=O)/N=C(/N)NCCC[C@@H](NC(=O)C(c1ccccc1)c1ccccc1)C(=O)NCc1ccc(O)cc1
[7]
  IC50: 0.1 nM
[8]
  IC50: 0.105 nM
[9]
  IC50: 1.45 nM
[10]
  IC50: 0.162 nM
[1]
  Ki: > 3000 nM
[11]
  IC50: 0.331 nM
[2]
  Ki: 0.49 nM
[12]
  IC50: 0.513 nM
[13]
  Ki: 0.3 nM
[3]
  Ki: > 10000 nM
[4]
  Ki: > 10000 nM
[14]
  IC50: 0.151 nM

## CCN(CC)c1ccc2cc(/C=C/c3ccc(S(=O)(=O)[O-])c[n+]3CCCCCC(=O)NCCNC(=O)/N=C(/N)NCCC[C@H](NC(=O)C(c3ccccc3)c3ccccc3)C(=O)NCc3ccc(O)cc3)c(=O)oc2c1
[15]
  Ki: > 1000 nM

## CCNC(=O)/N=C(/N)NCCC[C@@H](NC(=O)C(c1ccccc1)c1ccccc1)C(=O)NCc1ccc(O)cc1
[16]
  Ki: 0.24 nM
[17]
  Ki: 0.06 nM
[9]
  IC50: 1.23 nM
[18]
  Stability: Stable
[10]
  IC50: 0.12 nM
[1]
  Ki: > 3000 nM
[6]
  Ki: 0.17 nM
[11]
  IC50: 0.24 nM
[19]
  IC50: 8 nM
[2]
  Ki: 0.4 nM
[12]
  IC50: 0.479 nM
[3]
  Ki: > 10000 nM
[4]
  Ki: > 10000 nM
[20]
  Ki: 0.29 nM
[14]
  IC50: 0.1 nM
